Measured values gathered from unrelated publications.
Compare with care: the assays were run in different laboratories.
RET V804M: Proto-oncogene tyrosine-protein kinase receptor Ret (RET, Homo sapiens, UniProt P07949, V804M)
RET M918T: Proto-oncogene tyrosine-protein kinase receptor Ret (RET, Homo sapiens, UniProt P07949, M918T)
RET V804L: Proto-oncogene tyrosine-protein kinase receptor Ret (RET, Homo sapiens, UniProt P07949, V804L)
RET: Proto-oncogene tyrosine-protein kinase receptor Ret (RET, Homo sapiens, UniProt P07949)

The remaining binding of `O=C(NCCCN1CCOCC1)c1ccc(Nc2nccc(-c3cc4ccccc4s3)n2)cc1` is reported as 81% (RET V804M; binding, competition with immobilised ligand; 1 µM).
The remaining binding of `COc1cnc(Nc2cccc(S(N)(=O)=O)c2)nc1N1CCN(c2ccccc2)C(=O)C1` is reported as 100% (RET M918T; binding, competition with immobilised ligand; 1 µM).
With `CN(C)c1nccc(-c2cnn3ncccc23)n1` the remaining binding was 100% (RET V804M; binding; 1 µM).
With `N#Cc1ccc(Nc2ccc3[nH]c(=O)[nH]c3c2)c(Cl)c1` the remaining binding was 93% (RET V804M; cell-free assay, competition with immobilised ligand; 1 µM).
`CCN1CCN(Cc2ccc(C(=O)Nc3ccc(C)c(Oc4ccc5c(c4)CC(=O)N5)c3)cc2C(F)(F)F)CC1` gave a remaining binding of 99% (RET V804L; binding, competition with immobilised ligand; 1 µM).
With `C=CC(=O)N1CCC(C(=O)NCC(=O)N2CCN(c3nc(-c4cnc(N)nc4C(F)F)nc(N4CCOCC4)n3)CC2)CC1` the remaining binding was 100% (RET V804M; binding, competition with immobilised ligand; 1 µM).
`CCS(=O)(=O)c1cc2cc(C[C@](O)(CC(C)(C)c3ccc(F)cc3C(N)=O)C(F)(F)F)[nH]c2cn1` has a remaining binding of 100% (RET V804L; cell-free assay, competition with immobilised ligand; 1 µM).
`F[C@@H]1CCN(c2nccc(-c3cnn4ncccc34)n2)C1` gave a remaining binding of 92% (RET; binding; 1 µM).
The remaining binding of `Cc1cc(-n2nc(Cc3cc(F)cc(C(F)(F)F)c3)nc2C)ccc1C(N)=O` is reported as 96% (RET; cell-free assay, competition with immobilised ligand; 1 µM).
With `CC(C)(C)c1ccc(-c2nc(CBr)nn2-c2cccc(O)c2)cc1` the remaining binding was 93% (RET; cell-free assay, competition with immobilised ligand; 10 µM).
With `CN(c1nccc(-c2cnn3ncccc23)n1)C1CC1` the remaining binding was 100% (RET V804M; binding; 1 µM).
`O=C(Nc1c[nH]nc1C(=O)NC1CCNCC1)c1cc(F)cc(F)c1` has a remaining binding of 100% (RET M918T; binding, competition with immobilised ligand; 1 µM).
For `COc1ccnn2ncc(-c3ccnc(N(C)C)n3)c12`, the remaining binding was 100% (RET V804M; binding; 1 µM).
`O=C(Nc1cnc(Oc2ccc(F)cc2)nc1)N1CCc2ncccc2[C@@H]1c1ccc(F)cc1` has a remaining binding of 95% (RET M918T; cell-free assay, competition with immobilised ligand; 1 µM).
With `O=C(c1ccc(Nc2ncc(Cl)c(-c3cc4ccccc4s3)n2)cc1)N1CCC(N2CCCC2)CC1` the remaining binding was 23% (RET V804L; binding, competition with immobilised ligand; 1 µM).
`O=C(NCc1ncc(C(F)(F)F)cc1Cl)c1ccc2c(c1)C1(CCS(=O)(=O)CC1)[C@@H](C1CC1)N2S(=O)(=O)c1ccc(F)cc1` gave a remaining binding of 100% (RET V804M; cell-free assay, competition with immobilised ligand; 1 µM).
`N[C@H]1CCN(c2nccc(-c3cnn4ncccc34)n2)C1` gave a remaining binding of 90% (RET M918T; binding; 1 µM).
With `Cc1cnc(Nc2ccc(C(=O)N3CCC(N4CCCC4)CC3)cc2)nc1-c1cc2ccccc2s1` the remaining binding was 11% (RET V804L; binding, competition with immobilised ligand; 1 µM).
For `O=C(N1CCS(=O)(=O)CC1)N1C[C@H](c2ccc(OC(F)(F)F)cc2)C[C@H](c2nc(C3CC3)no2)C1`, the remaining binding was 99% (RET V804L; cell-free assay, competition with immobilised ligand; 1 µM).
`C[C@@H]1CCN(c2nccc(-c3cnn4ncccc34)n2)C1` gave a remaining binding of 100% (RET M918T; binding; 1 µM).
For `CCCCN(CCCC)C(=O)CN1C[C@@H](c2cc(OC)c3c(c2)OCO3)[C@H](C(=O)O)[C@H]1CC(C)(C)CCC`, the remaining binding was 100% (RET V804L; cell-free assay, competition with immobilised ligand; 1 µM).
`CN(C)c1ncc(F)c(-c2cnn3ncccc23)n1` gave a remaining binding of 97% (RET; binding; 1 µM).
For `Nc1ncc2c(n1)-c1c([nH]c3ccc(C#CC4CC4)cc13)CCCC2`, the remaining binding was 100% (RET M918T; binding, competition with immobilised ligand; 1 µM).
